Assay results taken from the RNAGym collection of RNA variant scans (doi:10.1002/anie.201605470).

B1: Osa-1-4 twister ribozyme (parent)
chain: CCGCCUAACACUGCCAAUGCCGGUCCCAAGCCCGGAUAAAAGUGGAGGGGGCGG

Variants of: B1
Test: self-cleavage, relative activity (ratio to wild type); higher = more cleavage; co-transcriptional
Method in brief: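 A DNA template for a 54-nucleotide Oryza sativa twister ribozyme was synthesised with 97 % wild-type base and 1 % of each other base at the 48 positions downstream of the cleavage site. It was transcribed in vitro for 2 h at 37 °C, allowing co-transcriptional self-cleavage, then reverse-transcribed with a template-switching oligonucleotide, PCR-amplified and deep-sequenced. Cleavage status was scored from reads with or without upstream sequence. Relative activity is fraction cleaved normalised to wild type.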

Variant | self-cleavage
C15G G13A | 0.05
C15G G13U | 0.02
C15G G13C | 0.02
C15A G30U | 0.03
C15A G30C | 0.04
C15A G30A | 0.02
C15A C27G | 0.04
C15A C27A | 0.16
C15A C27U | 0.07
C14U G48A | 0.05
C14U G48C | 0.05
C14U G48U | 0.05
C14U U43G | 0.09
C14U U43C | 0.09
C14U U43A | 0.12
C14U U18G | 0.53
C14U U18A | 0.5
C14U U18C | 0.51
C15G G53A | 0.13
C15G G53U | 0.13
C15G G53C | 0.05
C15G G34C | 0.18
C15G G34A | 0.27
C15G G34U | 0.13

Variant | self-cleavage
C15U C31A | 0.03
C15U C31G | 0.06
C15U C31U | 0.06
C15A U12C | 0.07
C15A U12A | 0.11
C15A U12G | 0.15
C15A U24A | 0.05
C15A U24C | 0.08
C15A U24G | 0.02
C15U C32G | 0.08
C15U C32A | 0.03
C15U C32U | 0.06
C15A G48A | 0.05
C15A G48C | 0.04
C15A G48U | 0.04
C15A G23C | 0.03
C15A G23U | 0.05
C15A G23A | 0.08
C15A C25G | 0.04
C15A C25U | 0.08
C15A C25A | 0.07
C15G C27G | 0.1
C15G C27U | 0.08
C15G C27A | 0.08

Variant | self-cleavage
C14U G23U | 0.03
C14U G23C | 0.04
C14U G23A | 0.06
C15G G35C | 0.14
C15G G35U | 0.3
C15G G35A | 0.38
C15G C21G | 0.05
C15G C21A | 0.11
C15G C21U | 0.42
C15G G19A | 0.95
C15G G19C | 0.74
C15G G19U | 0.7
C14U C31A | 0.03
C14U C31G | 0.06
C14U C31U | 0.06
C15A C31U | 0.09
C15A C31A | 0.03
C15A C31G | 0.05
C15U C20G | 0.05
C15U C20U | 0.54
C15U C20A | 0.45
C15G U12A | 0.13
C15G U12C | 0.1
C15G U12G | 0.15

Variant | self-cleavage
C15A G45C | 0.04
C15A G45A | 0.05
C15A G45U | 0.04
C15G U37A | 0.45
C15G U37C | 0.47
C15G U37G | 0.72
C15A G22A | 0.2
C15A G22C | 0.03
C15A G22U | 0.09
C14U G54U | 0.47
C14U G54C | 0.12
C14U G54A | 0.17
C15G G42A | 0.12
C15G G42C | 0.08
C15G G42U | 0.05
C14U C25G | 0.06
C14U C25A | 0.06
C14U C25U | 0.1
C15A U37G | 0.78
C15A U37C | 0.59
C15A U37A | 0.51
C15G U43C | 0.11
C15G U43G | 0.1
C15G U43A | 0.17

Variant | self-cleavage
C14U G22A | 0.21
C14U G22U | 0.11
C14U G22C | 0.04
C15G G30C | 0.03
C15G G30A | 0.03
C15G G30U | 0.06
C15A C32G | 0.07
C15A C32A | 0.08
C15A C32U | 0.07
C15A G53U | 0.1
C15A G53A | 0.14
C15A G53C | 0.06
C14U G45A | 0.04
C14U G45C | 0.04
C14U G45U | 0.06
C14U U24G | 0.02
C14U U24A | 0.04
C14U U24C | 0.05
C15A U18A | 0.51
C15A U18G | 0.49
C15A U18C | 0.58
C15G C32U | 0.07
C15G C32G | 0.12
C15G C32A | 0.05

Variant | self-cleavage
C15U C33U | 0.06
C15U C33G | 0.03
C15U C33A | 0.05
C15G G45U | 0.04
C15G G45C | 0.04
C15G G45A | 0.07
C14U C15U | 0.09
C14U C15A | 0.08
C14U C15G | 0.07
C15G G44C | 0.19
C15G G44U | 0.17
C15G G44A | 0.12
C15G C31A | 0.03
C15G C31U | 0.09
C15G C31G | 0.12
C15G G49A | 0.07
C15G G49U | 0.06
C15G G49C | 0.05
C15U C26G | 0.06
C15U C26A | 0.01
C15U C26U | 0.08
C15G C33U | 0.11
C15G C33A | 0.05
C15G C33G | 0.06

Variant | self-cleavage
C14U G49A | 0.05
C14U G49U | 0.06
C14U G49C | 0.05
C15A G49C | 0.04
C15A G49A | 0.05
C15A G49U | 0.05
C15A C9A | 0.14
C15A C9G | 0.14
C15A C9U | 0.19
C15A G19C | 0.38
C15A G19U | 0.82
C15A G19A | 0.92
C15A C52U | 0.57
C15A C52A | 0.23
C15A C52G | 0.32
C14U C20A | 0.51
C14U C20U | 0.48
C14U C20G | 0.05
C14U | 0.63
C15U C21G | 0.04
C15U C21U | 0.46
C15U C21A | 0.09
C14U G13A | 0.03
